Data as given in ChEMBL document CHEMBL2029270, “Irreversible inhibition of epidermal growth factor receptor activity by 3-aminopropanamides” (J Med Chem, 2012).
pIC50: −log10 of the molar value. Active and inactive are the calls of the source. No cut-off for these calls is given here.

Tests used:
[1] = tested on: NCI-H1975; experiment: Antiproliferative activity against gefitinib-resistant human NCI-H1975 cells expressing EGFR T790M mutant after 3 days by MTT assay; assay type: functional, cell-based; conditions: NCI-H1975, 72 h
[2] = target: T1, Epidermal growth factor receptor (Homo sapiens, UniProt P00533); experiment: Inhibition of human recombinant EGFR using Ulight-CAGAGAIETDKEYYTVKD as substrate after 15 mins by time-resolved fluorimetric analysis
T1 sequence (P00533 whole entry): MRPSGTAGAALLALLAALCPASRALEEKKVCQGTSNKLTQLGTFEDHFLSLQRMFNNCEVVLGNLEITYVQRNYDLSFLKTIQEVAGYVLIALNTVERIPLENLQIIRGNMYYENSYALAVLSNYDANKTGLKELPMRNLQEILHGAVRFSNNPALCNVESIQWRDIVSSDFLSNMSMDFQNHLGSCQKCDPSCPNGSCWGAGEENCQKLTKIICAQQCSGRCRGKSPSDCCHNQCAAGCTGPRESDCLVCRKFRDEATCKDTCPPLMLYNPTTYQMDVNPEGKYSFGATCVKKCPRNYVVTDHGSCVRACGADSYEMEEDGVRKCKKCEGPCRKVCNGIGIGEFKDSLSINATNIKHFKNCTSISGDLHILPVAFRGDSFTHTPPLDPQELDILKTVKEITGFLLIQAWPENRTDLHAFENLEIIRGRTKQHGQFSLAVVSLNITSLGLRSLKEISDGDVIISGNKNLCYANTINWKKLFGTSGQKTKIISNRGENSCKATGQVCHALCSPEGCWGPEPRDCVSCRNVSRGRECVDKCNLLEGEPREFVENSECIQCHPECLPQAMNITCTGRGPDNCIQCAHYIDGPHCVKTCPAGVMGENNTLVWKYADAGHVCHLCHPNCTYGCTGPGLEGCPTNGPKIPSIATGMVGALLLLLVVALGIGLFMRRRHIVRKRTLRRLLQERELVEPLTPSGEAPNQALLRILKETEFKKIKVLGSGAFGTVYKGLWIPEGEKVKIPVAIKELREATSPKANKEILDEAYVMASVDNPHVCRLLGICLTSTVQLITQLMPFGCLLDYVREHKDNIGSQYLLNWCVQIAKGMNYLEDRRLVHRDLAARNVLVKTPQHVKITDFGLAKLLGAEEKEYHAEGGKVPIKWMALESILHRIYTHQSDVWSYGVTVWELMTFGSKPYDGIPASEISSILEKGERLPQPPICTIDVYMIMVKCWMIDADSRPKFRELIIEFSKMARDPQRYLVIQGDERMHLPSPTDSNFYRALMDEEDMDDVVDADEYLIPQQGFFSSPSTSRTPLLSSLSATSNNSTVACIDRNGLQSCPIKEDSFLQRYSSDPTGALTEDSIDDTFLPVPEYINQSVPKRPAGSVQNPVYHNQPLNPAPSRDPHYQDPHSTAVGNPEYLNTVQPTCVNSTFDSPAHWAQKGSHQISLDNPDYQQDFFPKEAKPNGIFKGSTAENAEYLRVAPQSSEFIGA

[3] = tested on: NCI-H1975; experiment: Ratio of gefitinib IC50 to compound IC50 for human NCI-H1975 cells; assay type: functional
[4] = target: T1, Epidermal growth factor receptor; conditions: A549, at 1 µM
[5] = target: T1, Epidermal growth factor receptor; conditions: A549, at 1 µM; remark: listed apart in the source
[6] = target: T2, Receptor tyrosine-protein kinase erbB-2 (Homo sapiens, UniProt P04626); experiment: Inhibition of ErbB2 by time-resolved fluorometry
T2 sequence (P04626 whole entry): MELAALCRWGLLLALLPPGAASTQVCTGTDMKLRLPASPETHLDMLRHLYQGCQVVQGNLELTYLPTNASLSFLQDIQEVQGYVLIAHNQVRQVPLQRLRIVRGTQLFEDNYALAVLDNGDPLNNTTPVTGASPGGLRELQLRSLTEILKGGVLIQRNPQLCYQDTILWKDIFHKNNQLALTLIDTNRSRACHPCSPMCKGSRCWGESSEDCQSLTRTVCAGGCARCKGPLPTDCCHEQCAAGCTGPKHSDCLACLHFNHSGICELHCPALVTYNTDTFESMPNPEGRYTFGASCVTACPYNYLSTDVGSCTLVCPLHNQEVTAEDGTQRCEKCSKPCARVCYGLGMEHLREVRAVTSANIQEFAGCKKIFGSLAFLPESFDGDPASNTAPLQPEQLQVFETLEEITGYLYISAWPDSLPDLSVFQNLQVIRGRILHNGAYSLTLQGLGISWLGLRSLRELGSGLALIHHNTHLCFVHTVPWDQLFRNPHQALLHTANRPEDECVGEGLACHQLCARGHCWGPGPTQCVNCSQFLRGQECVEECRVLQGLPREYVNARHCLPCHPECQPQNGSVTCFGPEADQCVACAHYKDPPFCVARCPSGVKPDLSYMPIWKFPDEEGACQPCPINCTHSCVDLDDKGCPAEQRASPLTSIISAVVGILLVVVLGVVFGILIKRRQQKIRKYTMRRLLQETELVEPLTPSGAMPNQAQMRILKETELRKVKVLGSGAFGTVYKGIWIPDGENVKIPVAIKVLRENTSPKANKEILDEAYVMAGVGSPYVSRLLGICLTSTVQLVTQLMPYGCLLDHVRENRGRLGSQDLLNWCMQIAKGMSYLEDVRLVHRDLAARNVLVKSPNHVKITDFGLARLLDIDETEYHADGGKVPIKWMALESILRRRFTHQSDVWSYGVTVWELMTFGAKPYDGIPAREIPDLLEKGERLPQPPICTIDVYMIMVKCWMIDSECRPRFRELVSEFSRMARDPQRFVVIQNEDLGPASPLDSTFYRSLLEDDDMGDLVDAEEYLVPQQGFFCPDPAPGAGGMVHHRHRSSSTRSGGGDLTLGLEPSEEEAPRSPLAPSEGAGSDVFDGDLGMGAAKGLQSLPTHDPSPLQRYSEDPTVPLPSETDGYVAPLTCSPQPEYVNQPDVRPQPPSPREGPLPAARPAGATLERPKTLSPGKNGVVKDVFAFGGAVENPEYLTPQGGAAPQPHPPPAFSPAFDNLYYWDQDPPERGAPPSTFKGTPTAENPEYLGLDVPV

[7] = tested on: A549; experiment: Drug uptake in human A549 cells at 1 uM after 1 hr by LC-MS analysis; assay type: ADME, cell-based; conditions: a549, 1 h
How it was run: (§1)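 A549 cells plated 24 h, then exposed 1 h at 37 °C to 1 μM compound (0.1% DMSO final), assayed immediately or 8 h after three washes with fresh medium. Ethanol extraction at 4 °C, extract dried, redissolved, quantified by LC−MS against 50 nM–5 μM calibration (LOQ 50 nM, LOD 20 nM).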

[8] = tested on: A549; experiment: Drug uptake in human A549 cells at 1 uM incubated for 1 hr measured 8 hrs post-wash out by LC-MS analysis; assay type: ADME, cell-based; conditions: a549, 1 h; how it was run: as §1
[9] = Chemical stability of the compound in 0.01 M PBS buffer assessed as compound remaining at 1 uM after 24 hrs at pH 7.4; assay type: physicochemical; conditions: read-out: Stability
How it was run: (§2)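 Buffer stability at pH 7.4 or pH 9.0, compound at 1 μM, 37 °C for 24 h; percentage of parent left measured by LC−UV and LC−ESI-MS, mean ± SD, n = 3.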

[10] = Chemical stability of the compound in 0.01 M borate buffer assessed as compound remaining at 1 uM after 24 hrs at pH 9; assay type: physicochemical; conditions: read-out: Stability; how it was run: as §2
[11] = Metabolic stability in rat plasma assessed as compound remaining at 1 uM after 24 hrs; assay type: ADME, cell-free; conditions: read-out: Stability
How it was run: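 Incubation of compound (1 μM) in 80% (v/v) rat plasma at 37 °C for 24 h; parent remaining determined by LC−UV and LC−ESI-MS, mean ± SD, n = 3.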

[12] = Chemical stability of the compound assessed as compound remaining at 1 uM after 1 hr at pH 7.4 in the presence of DTT; assay type: physicochemical; conditions: buffer, read-out: Stability
How it was run: (§3)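 Test compound (1 μM) in PBS pH 7.4 with freshly prepared thiol (DTT, GSH, NAC or cysteamine, 2 mM), incubated 1 h at 37 °C; parent remaining quantified by LC−UV and LC−ESI-MS, mean ± SD, n = 3.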

[13] = Chemical stability of the compound assessed as compound remaining at 1 uM after 1 hr at pH 7.4 in the presence of GSH; assay type: physicochemical; conditions: buffer, read-out: Stability; how it was run: as §3
[14] = Chemical stability of the compound assessed as compound remaining at 1 uM after 1 hr at pH 7.4 in the presence of NAC; assay type: physicochemical; conditions: buffer, read-out: Stability; how it was run: as §3
[15] = Chemical stability of the compound assessed as compound remaining at 1 uM after 1 hr at pH 7.4 in the presence of cysteamine; assay type: physicochemical; conditions: buffer, read-out: Stability; how it was run: as §3
[16] = target: T2, Receptor tyrosine-protein kinase erbB-2; experiment: Inhibition of ErbB2 up to 10 uM by time-resolved fluorometry
[17] = Drug degradation of the compound assessed as thiol-conjugate formation at 1 uM up to 24 hrs at pH 7.4 in the presence of DTT; assay type: physicochemical; conditions: buffer, pH 7.4, 24 h
How it was run: (§4)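 Conjugate formation checked by HPLC−UV and HPLC−ESI-MS after adding freshly prepared thiol (2 mM; cysteamine, NAC, DTT or reduced GSH) to PBS pH 7.4 holding compound at 1 μM, 37 °C; sampled up to 24 h.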

[18] = Drug degradation of the compound assessed as thiol-conjugate formation at 1 uM up to 24 hrs at pH 7.4 in the presence of GSH; assay type: physicochemical; conditions: buffer, pH 7.4, 24 h; how it was run: as §4
[19] = Drug degradation of the compound assessed as thiol-conjugate formation at 1 uM up to 24 hrs at pH 7.4 in the presence of NAC; assay type: physicochemical; conditions: buffer, pH 7.4, 24 h; how it was run: as §4
[20] = Drug degradation of the compound assessed as thiol-conjugate formation at 1 uM up to 24 hrs at pH 7.4 in the presence of cysteamine; assay type: physicochemical; conditions: buffer, pH 7.4, 24 h; how it was run: as §4
[21] = tested on: A549; experiment: Prodrug conversion in human A549 cell lysate assessed as N-(4-(3-bromophenylamino)quinazolin-6-yl)acrylamide level at 10 uM after 1 hr by HPLC-HRMS analysis; assay type: ADME, cell-based; conditions: a549, 1 h
How it was run: (§5)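 A549 cells grown 2 days, lysed by freeze/thaw; lysate pre-spiked with 2 mM cysteine, compound added from fresh DMSO stock to 10 μM final, 37 °C. Aliquots at 0, 1 and 4 h quenched with double volume acetonitrile, centrifuged, analysed by LC−HRMS in positive ion mode.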

[22] = tested on: A549; experiment: Drug metabolism in human A549 cell lysate assessed as N-(4-(3-bromophenylamino)quinazolin-6-yl)acrylamide-cysteine adduct level at 10 uM after 1 hr by HPLC-HRMS analysis; assay type: ADME, cell-based; conditions: a549, 1 h; how it was run: as §5
[23] = tested on: Epidermal growth factor receptor (Homo sapiens), P00533 [T790M]; experiment: (§6) Inhibition of EGFR T790M mutant autophosphorylation in human NCI-H1975 cells after 1 hr by Western blot analysis; assay type: cell-based
Chain of Epidermal growth factor receptor (Homo sapiens), P00533 [T790M] (P00533 whole entry T790M): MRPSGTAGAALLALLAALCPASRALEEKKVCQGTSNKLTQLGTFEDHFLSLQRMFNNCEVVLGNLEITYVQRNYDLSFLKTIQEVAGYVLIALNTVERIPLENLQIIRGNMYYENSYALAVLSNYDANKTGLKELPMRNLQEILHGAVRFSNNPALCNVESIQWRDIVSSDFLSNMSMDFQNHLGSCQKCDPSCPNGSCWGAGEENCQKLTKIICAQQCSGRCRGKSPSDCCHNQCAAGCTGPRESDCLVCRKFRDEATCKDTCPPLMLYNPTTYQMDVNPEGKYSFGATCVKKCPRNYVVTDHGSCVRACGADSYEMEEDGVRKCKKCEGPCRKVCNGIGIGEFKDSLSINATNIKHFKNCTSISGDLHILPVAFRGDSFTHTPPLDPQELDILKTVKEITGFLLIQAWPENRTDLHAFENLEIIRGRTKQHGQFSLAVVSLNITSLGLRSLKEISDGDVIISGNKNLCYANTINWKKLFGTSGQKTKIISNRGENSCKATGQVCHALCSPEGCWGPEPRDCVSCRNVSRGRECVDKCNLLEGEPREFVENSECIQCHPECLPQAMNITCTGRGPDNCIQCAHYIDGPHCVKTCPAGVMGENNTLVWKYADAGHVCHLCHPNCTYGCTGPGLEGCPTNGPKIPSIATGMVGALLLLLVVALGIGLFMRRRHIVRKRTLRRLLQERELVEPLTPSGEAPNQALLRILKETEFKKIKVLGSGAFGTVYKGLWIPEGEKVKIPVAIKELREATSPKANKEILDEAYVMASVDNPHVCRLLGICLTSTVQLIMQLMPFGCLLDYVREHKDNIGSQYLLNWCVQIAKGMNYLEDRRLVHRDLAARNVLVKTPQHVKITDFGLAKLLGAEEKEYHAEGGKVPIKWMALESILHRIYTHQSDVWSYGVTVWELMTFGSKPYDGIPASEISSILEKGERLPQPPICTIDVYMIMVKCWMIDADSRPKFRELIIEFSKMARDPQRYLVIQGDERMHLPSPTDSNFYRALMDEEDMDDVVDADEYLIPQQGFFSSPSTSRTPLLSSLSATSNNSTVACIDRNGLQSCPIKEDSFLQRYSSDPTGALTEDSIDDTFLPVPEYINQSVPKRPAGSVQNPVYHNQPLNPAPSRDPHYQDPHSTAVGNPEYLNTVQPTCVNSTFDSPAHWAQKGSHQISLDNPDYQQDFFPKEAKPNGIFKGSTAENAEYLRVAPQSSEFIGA

[24] = target: Epidermal growth factor receptor (Homo sapiens, UniProt P00533, T790M); experiment: as §6; assay type: cell-based
Chain of Epidermal growth factor receptor (Homo sapiens, UniProt P00533, T790M) (P00533 whole entry T790M): as above

Row | SMILES | pIC50 [1] | pIC50 [2] | inhibition [4] [%] | inhibition [5] [%] | also measured
1 | CCOc1cc2ncc(C#N)c(Nc3ccc(OCc4ccccn4)c(Cl)c3)c2cc1NC(=O)CCN1CCOCC1 | 5.56 | 7.43 | 39 | 48 | –
2 | Nc1ccc2ncnc(Nc3cccc(Br)c3)c2c1 | – | – | – | – | Drug uptake [7]: 0.105 nmol/mg; Drug uptake [8]: Not Active
3 | CN(C)CCC(=O)Nc1ccc2ncnc(Nc3cccc(Br)c3)c2c1 | – | – | – | – | remaining at 24 h, 1 µM [9]: 97.5%; remaining at 24 h, 1 µM [10]: 77%; remaining at 24 h, 1 µM [11]: 98.7%; remaining at 1 h, 1 µM [12]: 99.2%; remaining at 1 h, 1 µM [13]: 101%; remaining at 1 h, 1 µM [14]: 100%; remaining at 1 h, 1 µM [15]: 100%; inhibition [16]: inactive; Drug degradation [17]: Not Active; Drug degradation [18]: Not Active; Drug degradation [19]: Not Active; Drug degradation [20]: Not Active; Drug uptake [7]: 0.05 nmol/mg; Drug uptake [8]: Not Active; Drug metabolism [21]: Active; Drug metabolism [22]: Active
4 | CCOc1cc2ncc(C#N)c(Nc3ccc(F)c(Cl)c3)c2cc1NC(=O)CCN1CCOCC1 | 5.41 | 8.69 | 48 | 86 | –
5 | C=CC(=O)Nc1cc2c(Nc3ccc(F)c(Cl)c3)c(C#N)cnc2cc1OCC | 5.45 | 8.84 | 33 | 92 | –
6 | C=CC(=O)Nc1ccc2ncnc(Nc3cccc(Br)c3)c2c1 | – | – | – | – | remaining at 24 h, 1 µM [9]: 102%; remaining at 24 h, 1 µM [10]: 105%; remaining at 24 h, 1 µM [11]: 21.8%; remaining at 1 h, 1 µM [12]: 100%; remaining at 1 h, 1 µM [13]: 63.8%; remaining at 1 h, 1 µM [14]: 85.6%; remaining at 1 h, 1 µM [15]: 20.1%; Drug degradation [18]: Active; Drug degradation [19]: Active; Drug degradation [20]: Active; Drug uptake [7]: Not Active; Drug uptake [8]: Not Active
7 | CN(C)CCC(=O)N(C)c1ccc2ncnc(Nc3cccc(Br)c3)c2c1 | 4.87 | 7.76 | 10 | 47 | –
8 | O=C(CCN1CCCCC1)Nc1ccc2ncnc(Nc3cccc(Br)c3)c2c1 | 5.18 | 9.57 | 93 | 95 | –
9 | O=C(CCN1CCOCC1)Nc1ccc2ncnc(Nc3cccc(Br)c3)c2c1 | < 4.70 | 9.29 | 91 | 98 | –

Continued, in another order:

Row | pIC50 [1] | pIC50 [2] | inhibition [4] [%] | inhibition [5] [%] | SMILES | also measured
10 | 5.68 | 9.54 | 97 | 97 | CCOc1cc2ncnc(Nc3ccc(F)c(Cl)c3)c2cc1NC(=O)CCN1CCOCC1 | Ratio IC50 [3]: 3
11 | 5.79 | 9.74 | 99 | 96 | C=CC(=O)Nc1cc2c(Nc3ccc(F)c(Cl)c3)ncnc2cc1OCC | –
12 | 5.69 | 7.90 | 59 | 61 | CCOc1cc2ncc(C#N)c(Nc3ccc(OCc4ccccn4)c(Cl)c3)c2cc1NC(=O)CCN(C)C | pIC50 [6]: 6.01
13 | 5.63 | 9.17 | 67 | 88 | CCOc1cc2ncc(C#N)c(Nc3ccc(F)c(Cl)c3)c2cc1NC(=O)CCN(C)C | –
14 | 5.66 | 9.57 | 100 | 98 | CCOc1cc2ncnc(Nc3ccc(F)c(Cl)c3)c2cc1NC(=O)CCN(C)C | Ratio IC50 [3]: 3
15 | 5.56 | 8.66 | 82 | 92 | CCOc1cc2ncc(C#N)c(Nc3ccc(F)c(Cl)c3)c2cc1NC(=O)CCN1CCCCC1 | –
16 | 5.79 | 9.29 | 92 | 98 | CCOc1cc2ncnc(Nc3ccc(F)c(Cl)c3)c2cc1NC(=O)CCN1CCCCC1 | Ratio IC50 [3]: 3
17 | 6.15 | 7.61 | 58 | 71 | CCOc1cc2ncc(C#N)c(Nc3ccc(OCc4ccccn4)c(Cl)c3)c2cc1NC(=O)CCN1CCCCC1 | inhibition [23]: Dose-dependent effect; pIC50 [24]: 6.82; pIC50 [6]: 6.01; Ratio IC50 [3]: 11
